What all share (assay type): cell-based, human
Assay [1] concerns GCB-DLBCL cell lines (OCI-Ly7 and OCI-Ly1). The assay is described as follows: Growth inhibition, ATP-based luminescent assay. The conditions noted are these: 50 µM, 48 hr. In outline: (§1)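 Cells received a single dose of test compound over a concentration range and proliferation was read at 48 hr by luminescent ATP quantification. Luminescence was converted to cell number using per-line standard curves built from trypan blue counts. Viability was normalised to controls and expressed as 1 − fractional viability, and GI25/GI50 were fitted. Experiments were run three times in triplicate.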

Assay [2] has as its system nuclear c-REL in HBL-1 cells. Description: c-REL flow cytometry of whole cells or isolated nuclei. The conditions noted are these: 200 nM MI-2 or 50 µM Z-VRPR-FMK, 24 hr. The method in brief: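 HBL-1 cells were exposed for 24 hr to 200 nM test compound, to 50 µM Z-VRPR-FMK as positive control, or to vehicle. c-REL was then measured by flow cytometry in whole cells and in isolated nuclei.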

A further assay relates to OCI-Ly10 cells. Description: Growth inhibition, ATP-based luminescent assay. The conditions noted are these: 50 µM, 48 hr. The method in brief:
as §1

The test system of a further assay is HLY-1 cells. Description: Growth inhibition, ATP-based luminescent assay. The conditions noted are these: 50 µM, 48 hr. The method in brief: as §1
For another assay, the system named is TMD8 cells. The assay is described as follows: Growth inhibition, ATP-based luminescent assay. The conditions noted are these: 50 µM, 48 hr. The method in brief:
as §1

The subject of the next assay is U2932 cells. Description: Growth inhibition, ATP-based luminescent assay. The conditions noted are these: 50 µM, 48 hr. In outline: as §1
Another assay concerns OCI-Ly3 cells. The assay is described as follows: Growth inhibition, ATP-based luminescent assay. The conditions noted are these: 50 µM, 48 hr. In outline:
as §1

The next assay relates to HBL-1 cells. Description: Growth inhibition, ATP-based luminescent assay. The conditions noted are these: 50 µM, 48 hr. The method in brief: as §1

As to Z-VRPR-FMK [reference compound], the response of proliferation entry in assay [1] is given as “did not respond”; in the assay with OCI-Ly10 cells, “inhibition of proliferation”; in the assay with HLY-1 cells, “relatively little response”; in the assay on TMD8 cells, “inhibition of proliferation”; in the assay on U2932 cells, “relatively little response”; in the assay on OCI-Ly3 cells, “inhibition of proliferation”. Besides, the response of proliferation entry with HBL-1 cells is listed as “inhibition of proliferation”. In assay [2], the “nuclear c-REL (flow cytometry)” value is listed as “reduced nuclear c-REL to a similar extent”.

The record behind these values is publication PMC3984478 (Cancer cell, 2012).
